Laboratory results as given in ChEMBL document CHEMBL1130109, “Novel 99mTc aminobisthiolato/monothiolato "3 + 1" mixed ligand complexes: structure-activity relationships and preliminary in vivo validation as brain blood flow imaging agents” (J Med Chem, 1997).
Several values for one entry are separate records, joined by “and”; a condition that tells them apart may be missing. Equal values may be shown once.

Tests used:
Mus musculus [1] = species on record: Mus musculus; assay: Biodistribution in mice bladder plus excreted urine was determined; format: ADME, organism-based; details: in vivo
Method in brief: (§1)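 Male Swiss Albino mice (19–34g, at least five per group) were injected in the tail vein with HPLC-purified 99mTc complex in 50% methanol (0.1 mL, 2–3 μCi). Killed by cardiectomy under slight ether anesthesia at 5, 10, 30 or 60 min. Organs were excised, weighed and γ-counted against standards of 1% injected dose, as % ID/organ. Bladder plus excreted urine was not weighed. Stomach and intestines were not emptied.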

Mus musculus [2] = species on record: Mus musculus; assay: Percentage biodistribution in mouse blood, 10 minutes post injection; format: ADME, organism-based; details: in vivo
Method in brief: (§2)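 Mice (Swiss Albino males, 19–34g, ≥5/group) received tail-vein HPLC-purified 99mTc complex (0.1 mL, 2–3 μCi, 50% methanol) and were killed by cardiectomy under ether at set times. Blood % ID was computed from measured activity and sample weight, with blood taken as 7% of body weight, against 1%-dose standards.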

Mus musculus [3] = species on record: Mus musculus; assay: Percentage biodistribution in mouse blood, 30 minutes post injection; format: ADME, organism-based; details: in vivo, 0.5 h; method in brief: as §2
Mus musculus [4] = species on record: Mus musculus; assay: Percentage biodistribution in mouse blood, 5 minutes post injection; format: ADME, organism-based; details: in vivo; method in brief: as §2
Mus musculus [5] = species on record: Mus musculus; assay: Percentage biodistribution in mouse blood, 60 minutes post injection; format: ADME, organism-based; details: in vivo, 1 h; method in brief: as §2
Mus musculus [6] = species on record: Mus musculus; assay: Percentage biodistribution in mouse brain, 10 minutes post injection; format: ADME, organism-based; details: in vivo; method in brief: as §1
Mus musculus [7] = species on record: Mus musculus; assay: Percentage biodistribution in mouse brain, 30 minutes post injection; format: ADME, organism-based; details: in vivo, 0.5 h; method in brief: as §1
Mus musculus [8] = species on record: Mus musculus; assay: Percentage biodistribution in mouse brain, 5 minutes post injection; format: ADME, organism-based; details: in vivo; method in brief: as §1
Mus musculus [9] = species on record: Mus musculus; assay: Percentage biodistribution in mouse brain, 60 minutes post injection; format: ADME, organism-based; details: in vivo, 1 h; method in brief: as §1
Mus musculus [10] = species on record: Mus musculus; assay: Percentage biodistribution in mouse heart, 10 minutes post injection; format: ADME, organism-based; details: in vivo; method in brief: as §1
Mus musculus [11] = species on record: Mus musculus; assay: Percentage biodistribution in mouse heart, 30 minutes post injection; format: ADME, organism-based; details: in vivo, 0.5 h; method in brief: as §1
Mus musculus [12] = species on record: Mus musculus; assay: Percentage biodistribution in mouse heart, 5 minutes post injection; format: ADME, organism-based; details: in vivo; method in brief: as §1
Mus musculus [13] = species on record: Mus musculus; assay: Percentage biodistribution in mouse intestine, 10 minutes post injection; format: ADME, organism-based; details: in vivo; method in brief: as §1
Mus musculus [14] = species on record: Mus musculus; assay: Percentage biodistribution in mouse intestine, 30 minutes post injection; format: ADME, organism-based; details: in vivo, 0.5 h; method in brief: as §1
Mus musculus [15] = species on record: Mus musculus; assay: Percentage biodistribution in mouse intestine, 5 minutes post injection; format: ADME, organism-based; details: in vivo; method in brief: as §1
Mus musculus [16] = species on record: Mus musculus; assay: Percentage biodistribution in mouse intestine, 60 minutes post injection; format: ADME, organism-based; details: in vivo, 1 h; method in brief: as §1
Mus musculus [17] = species on record: Mus musculus; assay: Percentage biodistribution in mouse liver, 10 minutes post injection; format: ADME, organism-based; details: in vivo; method in brief: as §1
Mus musculus [18] = species on record: Mus musculus; assay: Percentage biodistribution in mouse liver, 30 minutes of post injection; format: ADME, organism-based; details: in vivo, 0.5 h; method in brief: as §1
Mus musculus [19] = species on record: Mus musculus; assay: Percentage biodistribution in mouse liver, 5 minutes post injection; format: ADME, organism-based; details: in vivo; method in brief: as §1
Mus musculus [20] = species on record: Mus musculus; assay: Biodistribution in mice liver at 60 minutes of post injection; format: ADME, organism-based; details: in vivo, 1 h; method in brief: as §1
Mus musculus [21] = species on record: Mus musculus; assay: Biodistribution in mice lungs at 10 min of post injection; format: ADME, organism-based, Lung; details: in vivo; method in brief: as §1
Mus musculus [22] = species on record: Mus musculus; assay: Percentage biodistribution in mouse lung, 30 minutes post injection; format: ADME, organism-based; details: in vivo, 0.5 h; method in brief: as §1
Mus musculus [23] = species on record: Mus musculus; assay: Percentage biodistribution in mousee lung, 5 minutes post injection; format: ADME, organism-based; details: in vivo; method in brief: as §1
Mus musculus [24] = species on record: Mus musculus; assay: Biodistribution in mice lungs at 60 min of post injection; format: ADME, organism-based, Lung; details: in vivo, 1 h; method in brief: as §1
Mus musculus [25] = species on record: Mus musculus; assay: Percentage biodistribution in mouse spleen; format: ADME, organism-based; details: in vivo; method in brief: as §1
Mus musculus [26] = species on record: Mus musculus; assay: Percentage biodistribution in mouse stomach; format: ADME, organism-based; details: in vivo; method in brief: as §1
[27] = Partition coefficient (logD7.4); format: physicochemical; details: octanol/water, pH 7.4
Method in brief: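 HPLC-purified 99mTc complex (0.1 mL) was added to 2 mL each of 1-octanol and 0.125 M phosphate buffer, pH 7.4. The mix was vortexed and centrifuged at 5000 rpm for 5 min. Three 0.2 mL samples per layer were γ-counted. Mean cpm/mL of octanol was divided by that of buffer.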

Mus musculus [28] = species on record: Mus musculus; assay: Percentage biodistribution in mouse heart, 60 minutes post injection; format: ADME, organism-based; details: in vivo, 1 h; method in brief: as §1
[29] = Retention ratio is measured as the brain uptake (%ID/organ) at 30 min pi divided by the brain uptake at 5 min pi.; format: functional
Method in brief: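 Brain % ID/organ in tail-vein-injected male Swiss Albino mice (0.1 mL, 2–3 μCi purified 99mTc complex in 50% methanol; γ-counted after cardiectomy under ether). Mean brain % ID/organ at 30 min pi was divided by the mean at 5 min pi.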

[30] = % ID/gram in brain divided by %ID/gram in blood at 10 minutes.; format: functional, tissue-based
Method in brief: (§3)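 Male Swiss Albino mice (19–34g, at least five per group) got HPLC-purified 99mTc complex in 50% methanol, 0.1 mL, 2–3 μCi, by tail vein. They were killed by cardiectomy under light ether at 5, 10, 30 or 60 min. % ID/g (% ID/organ ÷ organ weight) of brain was divided by that of blood; blood assumed 7% of body weight.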

[31] = % ID/gram in brain divided by %ID/gram in blood at 5 minutes.; format: functional, tissue-based; method in brief: as §3
[32] = % ID/gram in brain divided by %ID/gram in blood at 60 minutes.; format: functional, tissue-based; method in brief: as §3

[4-methoxythio)phenolato][N,N-bis(2-mercaptoethyl)-N',N'-diethylethylenediamine] oxotechnetium [listing 1 of 2 here]
ID/organ (Mus musculus [1]): 2.24% and 6.87% | ID/organ (Mus musculus [2]): 1.53% | ID/organ (Mus musculus [3]): 5.14% and 1.29% | ID/organ (Mus musculus [4]): 6.09% and 2.02% | ID/organ (Mus musculus [5]): 1.21% | ID/organ (Mus musculus [6]): 2.47% | ID/organ (Mus musculus [7]): 0.56% and 1.71% | ID/organ (Mus musculus [8]): 2.26% and 3.01% | ID/organ (Mus musculus [9]): 1.54% | ID/organ (Mus musculus [10]): 0.46% | ID/organ (Mus musculus [11]): 0.28% and 0.19% | ID/organ (Mus musculus [12]): 0.81% and 0.74% | ID/organ (Mus musculus [13]): 9.61% | ID/organ (Mus musculus [14]): 21.19% and 18.99% | ID/organ (Mus musculus [15]): 9.22% and 8.31% | ID/organ (Mus musculus [16]): 33.7% | ID/organ (Mus musculus [17]): 14.14% | ID/organ (Mus musculus [18]): 27.33% and 25.58% | ID/organ (Mus musculus [19]): 17.06% and 10.73% | ID/organ (Mus musculus [20]): 35.12% | ID/organ (Mus musculus [21]): 9.78% | ID/organ (Mus musculus [22]): 3.49% and 3.09% | ID/organ (Mus musculus [23]): 11.03% and 15.37% | ID/organ (Mus musculus [24]): 1.79% | ID/organ (Mus musculus [25]): 0.61% and 0.21% | ID/organ (Mus musculus [26]): 2.43% and 2.34% | logD [27]: 2.54 and 2.63 | ID/organ (Mus musculus [28]): 0.12%

[4-methoxythio)phenolato][N,N-bis(2-mercaptoethyl)-N',N'-diethylethylenediamine] oxotechnetium [listing 2 of 2 here]
Retention ratio [29]: 0.25 and 0.57 | Ratio [30]: 4.71 | Ratio [31]: 1.7 and 4.43 | Ratio [32]: 4.23
